Source: ChEMBL document CHEMBL1914304 (J Med Chem, 2011)

How the values were obtained:
[1] = biological target: T1, Potassium/sodium hyperpolarization-activated cyclic nucleotide-gated channel 4 (Homo sapiens) (UniProt Q9Y3Q4); test: Inhibition of HCN4 at 10 uM after 5 mins by patch clamp assay
T1 sequence (whole entry): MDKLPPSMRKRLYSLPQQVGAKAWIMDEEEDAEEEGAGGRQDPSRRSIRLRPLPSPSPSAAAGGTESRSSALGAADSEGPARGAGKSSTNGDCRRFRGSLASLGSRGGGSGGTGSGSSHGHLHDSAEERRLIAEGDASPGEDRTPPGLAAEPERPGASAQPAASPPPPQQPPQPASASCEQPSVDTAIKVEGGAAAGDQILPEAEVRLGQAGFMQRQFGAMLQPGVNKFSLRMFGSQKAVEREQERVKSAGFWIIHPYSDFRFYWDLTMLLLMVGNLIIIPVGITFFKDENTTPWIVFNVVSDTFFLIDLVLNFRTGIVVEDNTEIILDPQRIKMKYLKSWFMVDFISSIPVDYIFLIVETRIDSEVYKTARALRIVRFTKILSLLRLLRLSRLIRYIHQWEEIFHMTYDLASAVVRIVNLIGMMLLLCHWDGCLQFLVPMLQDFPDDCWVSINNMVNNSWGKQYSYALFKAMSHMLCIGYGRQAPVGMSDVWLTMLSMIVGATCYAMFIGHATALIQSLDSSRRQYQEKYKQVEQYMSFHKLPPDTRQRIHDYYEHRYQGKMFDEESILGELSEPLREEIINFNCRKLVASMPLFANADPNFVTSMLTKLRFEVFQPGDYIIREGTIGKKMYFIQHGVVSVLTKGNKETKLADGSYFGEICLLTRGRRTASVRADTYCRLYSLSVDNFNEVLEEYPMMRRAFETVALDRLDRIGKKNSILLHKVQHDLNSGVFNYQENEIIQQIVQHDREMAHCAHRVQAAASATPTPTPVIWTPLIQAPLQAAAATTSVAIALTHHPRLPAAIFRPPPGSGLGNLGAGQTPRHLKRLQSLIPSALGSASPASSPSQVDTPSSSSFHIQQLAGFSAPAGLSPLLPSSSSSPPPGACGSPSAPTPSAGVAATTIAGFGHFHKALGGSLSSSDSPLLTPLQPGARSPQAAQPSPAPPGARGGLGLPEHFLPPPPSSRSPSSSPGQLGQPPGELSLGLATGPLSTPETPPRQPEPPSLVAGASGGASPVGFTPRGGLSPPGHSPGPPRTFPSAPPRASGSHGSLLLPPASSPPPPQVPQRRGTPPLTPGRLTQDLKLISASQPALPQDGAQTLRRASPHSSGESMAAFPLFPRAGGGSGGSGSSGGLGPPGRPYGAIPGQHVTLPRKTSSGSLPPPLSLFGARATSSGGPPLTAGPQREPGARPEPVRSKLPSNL
Outline: (§1)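 Cardiac ion channel panel run by a contract lab on an automated parallel patch-clamp system at room temperature. Each of 12 cardiac channels was tested with 10 µM compound for 5 min exposure, in two cells per channel (n ≥ 2). Values are reported as mean % inhibition.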

[2] = biological target: Potassium voltage-gated channel subfamily A member 5 (Homo sapiens) (UniProt P22460); test: Inhibition of Kv1.5 at 10 uM after 5 mins by patch clamp assay; outline: as §1
Sequence of Potassium voltage-gated channel subfamily A member 5 (Homo sapiens) (P22460 whole entry): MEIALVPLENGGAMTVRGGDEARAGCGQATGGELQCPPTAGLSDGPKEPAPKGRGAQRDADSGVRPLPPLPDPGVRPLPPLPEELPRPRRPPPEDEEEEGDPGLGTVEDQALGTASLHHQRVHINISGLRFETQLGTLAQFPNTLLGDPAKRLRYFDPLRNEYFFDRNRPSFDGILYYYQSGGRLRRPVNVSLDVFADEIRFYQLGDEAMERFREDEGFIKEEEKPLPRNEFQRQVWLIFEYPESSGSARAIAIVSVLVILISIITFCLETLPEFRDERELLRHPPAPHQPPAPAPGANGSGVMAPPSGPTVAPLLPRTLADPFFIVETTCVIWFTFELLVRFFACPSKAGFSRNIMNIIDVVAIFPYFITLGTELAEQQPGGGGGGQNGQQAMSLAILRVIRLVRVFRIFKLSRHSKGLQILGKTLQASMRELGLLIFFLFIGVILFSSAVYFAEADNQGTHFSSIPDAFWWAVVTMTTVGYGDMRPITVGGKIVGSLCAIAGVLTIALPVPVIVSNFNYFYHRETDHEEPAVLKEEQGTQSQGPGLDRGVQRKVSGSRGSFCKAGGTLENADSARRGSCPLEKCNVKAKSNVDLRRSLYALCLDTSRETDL

Kv4.3 = biological target: T2, Kv4.3 (Homo sapiens, UniProt Q9UK17); test: Inhibition of Kv4.3 at 10 uM after 5 mins by patch clamp assay; outline: as §1
T2 sequence (Q9UK17 whole entry): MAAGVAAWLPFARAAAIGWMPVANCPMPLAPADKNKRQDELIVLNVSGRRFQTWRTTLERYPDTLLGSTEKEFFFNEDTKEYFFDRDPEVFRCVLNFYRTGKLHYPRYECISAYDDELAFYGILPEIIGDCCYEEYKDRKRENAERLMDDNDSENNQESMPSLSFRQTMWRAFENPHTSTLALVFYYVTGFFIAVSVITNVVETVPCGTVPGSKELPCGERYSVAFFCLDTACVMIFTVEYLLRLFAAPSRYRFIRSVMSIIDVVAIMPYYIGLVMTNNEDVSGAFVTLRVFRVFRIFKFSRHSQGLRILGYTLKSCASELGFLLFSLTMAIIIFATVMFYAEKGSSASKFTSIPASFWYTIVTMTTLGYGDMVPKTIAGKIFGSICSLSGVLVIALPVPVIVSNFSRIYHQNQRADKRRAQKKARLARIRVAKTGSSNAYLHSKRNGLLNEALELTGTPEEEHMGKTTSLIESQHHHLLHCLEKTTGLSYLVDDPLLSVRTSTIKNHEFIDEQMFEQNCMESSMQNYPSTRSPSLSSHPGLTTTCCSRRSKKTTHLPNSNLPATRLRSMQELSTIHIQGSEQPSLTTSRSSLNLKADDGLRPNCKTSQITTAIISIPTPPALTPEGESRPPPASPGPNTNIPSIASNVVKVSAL

[3] = biological target: Sulfonylurea receptor 2, Kir6.2 (Homo sapiens, UniProt O60706+Q14654); test: Inhibition of human kir6.2/SUR2A ion channel coexpressed in human HEK293 cells after 5 mins by patch clamp assay; format: cell-based
Sequence of Sulfonylurea receptor 2, Kir6.2 (Q14654 whole entry): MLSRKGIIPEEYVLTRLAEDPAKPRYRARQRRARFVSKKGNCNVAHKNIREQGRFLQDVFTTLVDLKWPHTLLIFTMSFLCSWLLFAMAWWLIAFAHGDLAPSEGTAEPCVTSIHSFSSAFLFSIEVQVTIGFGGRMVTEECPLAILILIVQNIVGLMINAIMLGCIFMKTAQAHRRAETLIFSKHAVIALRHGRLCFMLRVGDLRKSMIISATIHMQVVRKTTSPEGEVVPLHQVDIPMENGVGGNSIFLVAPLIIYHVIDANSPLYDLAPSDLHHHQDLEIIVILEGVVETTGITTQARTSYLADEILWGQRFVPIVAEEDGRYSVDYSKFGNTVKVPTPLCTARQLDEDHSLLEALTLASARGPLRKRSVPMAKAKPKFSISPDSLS
Sequence of Sulfonylurea receptor 2, Kir6.2 (O60706 whole entry): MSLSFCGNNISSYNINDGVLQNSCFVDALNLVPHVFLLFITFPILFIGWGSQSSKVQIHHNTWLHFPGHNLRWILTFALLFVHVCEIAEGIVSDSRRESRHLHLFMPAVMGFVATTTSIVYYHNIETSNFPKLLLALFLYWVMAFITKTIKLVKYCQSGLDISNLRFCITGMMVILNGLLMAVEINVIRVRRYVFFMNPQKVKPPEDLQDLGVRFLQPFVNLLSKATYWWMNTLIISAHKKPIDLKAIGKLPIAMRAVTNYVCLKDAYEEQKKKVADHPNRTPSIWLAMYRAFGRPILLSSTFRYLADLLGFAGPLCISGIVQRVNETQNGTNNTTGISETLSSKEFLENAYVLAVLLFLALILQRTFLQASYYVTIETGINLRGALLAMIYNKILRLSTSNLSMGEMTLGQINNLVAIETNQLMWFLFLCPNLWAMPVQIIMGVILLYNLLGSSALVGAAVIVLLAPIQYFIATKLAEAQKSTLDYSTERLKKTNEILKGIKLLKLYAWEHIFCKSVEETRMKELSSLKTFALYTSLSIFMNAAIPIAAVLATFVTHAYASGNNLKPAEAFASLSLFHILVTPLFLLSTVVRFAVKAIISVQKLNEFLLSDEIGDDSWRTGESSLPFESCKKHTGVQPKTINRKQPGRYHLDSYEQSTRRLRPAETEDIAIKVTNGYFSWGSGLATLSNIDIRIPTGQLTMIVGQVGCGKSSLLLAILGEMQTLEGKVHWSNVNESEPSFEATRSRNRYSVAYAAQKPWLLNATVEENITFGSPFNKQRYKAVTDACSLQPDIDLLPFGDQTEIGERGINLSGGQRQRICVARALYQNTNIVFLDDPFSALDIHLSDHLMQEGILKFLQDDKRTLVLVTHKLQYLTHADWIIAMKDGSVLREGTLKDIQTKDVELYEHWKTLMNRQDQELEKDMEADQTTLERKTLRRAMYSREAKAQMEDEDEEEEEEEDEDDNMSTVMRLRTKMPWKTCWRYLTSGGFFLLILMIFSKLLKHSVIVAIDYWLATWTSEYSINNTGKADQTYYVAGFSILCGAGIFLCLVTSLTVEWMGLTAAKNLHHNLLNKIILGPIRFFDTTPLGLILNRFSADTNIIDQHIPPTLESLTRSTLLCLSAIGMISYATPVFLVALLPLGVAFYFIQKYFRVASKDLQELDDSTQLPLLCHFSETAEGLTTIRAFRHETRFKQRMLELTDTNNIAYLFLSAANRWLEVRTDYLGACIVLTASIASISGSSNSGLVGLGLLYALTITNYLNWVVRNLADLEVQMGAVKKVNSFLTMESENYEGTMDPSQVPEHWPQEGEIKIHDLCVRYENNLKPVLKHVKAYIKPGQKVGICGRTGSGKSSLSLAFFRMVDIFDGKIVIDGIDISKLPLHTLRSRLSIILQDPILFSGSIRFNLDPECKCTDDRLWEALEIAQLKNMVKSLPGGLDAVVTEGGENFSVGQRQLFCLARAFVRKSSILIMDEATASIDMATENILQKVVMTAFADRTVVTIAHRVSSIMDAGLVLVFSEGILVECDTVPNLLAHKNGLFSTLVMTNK
Outline: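 Human KCNJ11 (Kir6.2) and SUR2A were co-expressed in HEK293 cells to give the ATP-sensitive current IKATP. The assay was run at room temperature by automated parallel patch clamp, with dose-response at 0.2, 0.6, 1.6 and 5 µM. Exposure was 5 min per concentration, with each concentration in two cells (n ≥ 2).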

SMILES: CCCNCC(O)COc1ccccc1C(=O)CCc1ccccc1 (racemic) [PROPAFENONE]
- inhibition [1]: 54.6%
- inhibition [2]: 65.4%
- inhibition at 5 min, 10 µM (Kv4.3): 44.1%
- IC50 [3]: 2200 nM
